# What was measured:
# [1] = test system: human lung carcinoma (A549) cells; test: In vitro cytotoxic effect; type: cell-based
# Summary of the method: (§1)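 Cells were seeded at 5×10^3 cells/well and grown 24 h at 37°C. LLC cells were grown in DMEM with 10% FBS and A549 cells in RPMI with 10% FBS. Cells were exposed to serially diluted test compound at 0.01–10 μg/mL PMX-equivalent for 48 h. WST-8 (CCK-8) was added for 2 h and absorbance read at 450 nm. Viability is % of untreated cells; mean ± SD, n=6.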
# [2] = Parallel artificial membrane permeability assay; type: in vitro ADME; details: PAMPA, pH 6.8
# Summary of the method: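 Donor wells held test compound diluted in PBS pH 6.8 to 200 μg/mL PMX-equivalent; acceptor wells held PBS pH 6.8. Plates were incubated 5 h at room temperature, then donor and acceptor were both sampled. Permeated PMX was quantified by HPLC at 254 nm.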
# [3] = In vitro permeability across a Caco-2 cell monolayer; type: in vitro ADME; details: human
# Summary of the method: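 Caco-2 monolayers were grown on Transwell inserts (0.4 μm pores, 1.12 cm2). Test compound was applied. Transported samples were filtered (0.45 μm PVDF), and drug in them was quantified by HPLC-UV. The apparent permeability coefficient was calculated from the transported amount.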
# [4] = test system: Lewis lung carcinoma (LLC) cells; test: In vitro cytotoxic effect; type: cell-based; details: 48 h, read-out: Cell viability
# Summary of the method: as §1
# LLC cells = test: In vitro wound-healing assay, LLC cells; type: cell-based; details: equivalent to 0.5 μg/mL (0.84 μM) PMX, 48 h
# Summary of the method: (§2)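 Cells were plated at 3×10^4 cells/well on collagen-coated plates, LLC in DMEM and A549 in RPMI, each with 10% FBS. They were grown 48 h at 37°C to near-confluence. A wound maker scratched the monolayer, which was washed twice with PBS pH 7.4. Cells were then exposed to test compound at 0.01–10 μg/mL PMX-equivalent for 48 h at 37°C. Phase-contrast images every 12 h; automated edge-detection mask gave the area.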
# A549 cells = test: In vitro wound-healing assay, A549 cells; type: cell-based, human; details: 48 h
# Summary of the method: as §2
# In vitro drug release = type: physicochemical; details: basket 100 rpm
# [5] = In vivo pharmacokinetic study in rats; details: Sprague Dawley, rat, plasma, po, 20 mg/kg
# LLC tumor-bearing mice = test: In vivo tumor growth inhibition in LLC tumor-bearing mice; design: species or system C57BL/6 mice
# Summary of the method: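 Female C57BL/6 mice (20–25 g) received 1×10^6 LLC cells in 100 μL PBS pH 7.4 subcutaneously in the flank. At 80–100 mm3, mice were randomised into groups of 10 (untreated, oral daily, or IV once-weekly 20 mg/kg PMX in water). Oral groups were fasted 4 h before and 2 h after dosing. Calipers measured tumors every 3 days for 21 days; volume = a2×b×0.52. Mean ± SD, n=10.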
# [6] = once-weekly IV 20 mg/kg PMX, 3 weeks
"Papp at 5 h, 200 μg/mL [2]","Papp at 5 h, 100 μg/mL [3]","Drug dissolved within 15 min (In vitro drug release; 0.1 N HCl pH 1.2, 37°C)","Drug released within 15 min (In vitro drug release; phosphate buffer pH 6.8, 37°C)",half-life [5],Compound,"Cell viability after the addition of excipient alone ([1]; A549 cells, excipient alone, amount matching the same molar concentration of PMX)",viability at 0.08 µM [4],viability at 0.84 µM [4],viability at 5 µg/mL [4],"viability at 8.37 µM ([1]; Homo sapiens, A549, 48 h, read-out: Cell viability)",Relative wound recovery (LLC cells),"Inhibition of cell proliferation/migration, fold higher than control cells (A549 cells; equivalent to 0.5 μg/mL (0.84 μM) PMX)",Wound recovery rate (A549 cells; equivalent to 1 μg/mL (1.67 μM) PMX),"Reduction in tumor volume and mass vs control mice (LLC tumor-bearing mice; once-a-day oral 20 mg/kg PMX in water, 21 days)",Tumor volume lower than control group (LLC tumor-bearing mice; [6]),Tumor volume lower than oral PMX group (LLC tumor-bearing mice; [6])
–,–,–,–,–,2-hydroxypropyl-beta-cyclodextrin [HP-beta-CD],> 80%,–,–,–,–,–,–,–,–,–,–
0.665 ± 0.207 ×10⁻⁶ cm/s,0.498 ± 0.096 ×10⁻⁶ cm/s,More than 90%,More than 90%,7.03 ± 1.61 h,"Nc1nc2[nH]cc(CCc3ccc(C(=O)N[C@@H](CCC(=O)O)C(=O)O)cc3)c2c(=O)[nH]1 [PMX, N-[4-[2-(2-amino-3,4-dihydro-4-oxo-7H-pyrrolo[2,3-d]pyrimidin-5-yl)-ethyl]-benzoyl]-L-glutamic acid]",–,< 80%,45.4%,29.8%,52.2%,57.5%±5.76%,1.28 fold,54.0%±5.09%,did not show significant reductions in the tumor volume and mass,49%,46%

# Reference: paper PMC5995301 (International Journal of Nanomedicine, 2018)
